# Assay outcomes as filed in PubChem BioAssay.
# Yeast life ext = extends the lifespan of yeast | S. cerevisiae growth with nicotinamide, OD615; deaD strain in restrictive glucose medium | actives 0.68% (n = 130,000) | inhibition of the nicotinamide effect, % at 10 µM;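 active means inhibition above a set limit, placed 3 SD over the median of all compounds, cut at about 26% in these data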
#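 Assay system: DeaD-strain S. cerevisiae. Medium: CSMM-D glucose medium, restrictive. Reagent: nicotinamide, 1.5 mM, co-present with compound. Compound: 10 µM single point, 0.25% DMSO. Schedule: culture preincubation 4 h, compound exposure 48 h, both 30 °C. Detection: absorbance at 615 nm.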
# sdo1 growth = restores growth of sdo1-depleted yeast. AID 817. actives 0.21% (n = 140,000). z-score at 10 µM. S. cerevisiae sdo1-depleted JHY4D growth rescue, OD600 30 h; active compounds read high; pdr5 snq2 efflux-pump mutant strain;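 active means z-score above 3 at both the 24 hr and the 30 hr optical density reads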
# Yeast growth inh = chemicals that inhibit yeast BB579 growth in restrictive medium (lifespan-shortening candidates); S. cerevisiae BB579 growth, OD615, 48 h; inhibition, % at 10 µM; actives 0.51% (n = 140,000);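 active means inhibition above a set limit, 3 SD over the mean compound inhibition, cut at about 44% in these data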
#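 Detection: OD615 turbidity measurement; Material: Saccharomyces cerevisiae DeaD strain BB579, replicative lifespan model yeast; Timing: 48 h exposure, 30 °C; Doses: single 10 µM dose; Medium: CSMM-D restrictive synthetic medium containing dextrose (glucose); Controls: amphotericin B at 10 µg/mL as positive control.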
# RAM inhibit = inhibitors of the yeast RAM network | actives 1.8% (n = 190,000) | S. cerevisiae dse1pr::URA3 reporter, 5-FOA growth OD615, 2 d; analog-sensitive cbk1-as2 kinase mutant strain | AID 868 | inhibition, % at 50 µM;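 active means inhibition above a set limit, 3 SD over mean compound inhibition, cut at about 8.4% in these data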;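 further: inhibition rescues growth on 5-FOA so higher OD means more RAM inhibition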
# RAM efflux-def = RAM network inhibitors in efflux-deficient yeast. shares compounds with RAM inhibit. S. cerevisiae efflux-deficient reporter strain, 5-FOA growth OD615, 2 days. max inhibition, %. 1,200 tested, under 10 active. AID 1305; call rule not given here
# A number is an active result; i = inactive; nt = not tested or not shown. Sampled rows, rich in hits. Any-hit rate of the full collection: about 2.7%.
SMILES,Yeast life ext,sdo1 growth,Yeast growth inh,RAM inhibit,RAM efflux-def
CCNc1ccc(S(=O)(=O)N(C)C)cc1NCC(=O)Nc1ccc(Br)cc1F,i,i,i,i,nt
C=CCOC(=O)C1=C(C)NC(SCC)=C(C#N)C1c1ccc(Cl)cc1 (stereo not drawn),i,i,i,13,i
COc1ccccc1C(=O)N(Cc1nc(-c2ccc(Cl)cc2)no1)C(C)C,i,i,i,i,nt
O=C(CSc1ccc(Br)cc1)Nc1ccccc1Oc1ccccc1,i,i,i,11,i
COc1ccc(-c2ccc(-c3noc(C4CCCCC4)n3)c(OC)n2)cc1,i,i,i,16,i
Cc1ccc(OCc2nc(C#N)c(NCc3ccc4c(c3)OCO4)o2)cc1,i,i,i,15,i
O=C(O)CCC(=O)CCC(=O)c1ccc(Cl)cc1,i,i,i,i,nt
CC1(C)CC(C(CCN(Cc2ccccc2)C(=O)c2ccco2)c2ccc(F)cc2)CCO1 (stereo not drawn),i,i,i,12,i
O=C(c1nnc(-c2ccccc2)o1)C1CC1,nt,nt,nt,i,nt
COc1ccccc1OCCNS(=O)(=O)c1ccc2oc3ccccc3c2c1,i,i,i,15,i
Cc1ccc(/C=C2\SC(=S)N(C(Cc3ccccc3)C(=O)O)C2=O)cc1 (stereo not drawn),i,i,i,17,i
CCCn1c(=O)c(C(=O)Nc2ccccc2C(=O)OC)c(O)c2ccccc21,i,i,i,14,i
S=c1[nH]ncc2ccccc12,i,i,i,i,nt
CC(C)=CCc1c2c(c3occ(-c4ccc(O)cc4)c(=O)c3c1O)C=CC(C)(C)O2,nt,nt,nt,17,i
O=C(c1ccccn1)N1N=C2/C(=C/c3ccccc3)CCCC2C1c1ccccc1 (stereo not drawn),i,i,i,i,nt
Cc1cccc(NC(=O)C2CCCN2C(=O)Oc2ccccc2)c1C (stereo not drawn),nt,i,i,12,i
Cc1c(C#N)c2ncn(Cc3ccccn3)c(=O)c2n1-c1ccccc1,i,i,i,i,nt
COc1ccc(C(=O)O/N=C/c2c(C(F)(F)F)nn(C)c2SCc2ccccc2Cl)cc1,i,i,i,12,i
Cc1ccccc1NC(=O)CCCSc1nc2ccccc2s1,i,i,i,18,i
CCN(CC)S(=O)(=O)c1cccc(-c2nnc(SCCOc3ccc(Cl)cc3)o2)c1,i,i,i,16,i
Cc1cc(NS(=O)(=O)c2ccc(Nc3nc(-c4sc(C)nc4C)cs3)cc2)no1,i,i,i,i,nt
CC(=C\c1ccccc1)/C=C1/SC(=S)N(C(C(=O)O)C(C)C)C1=O (stereo not drawn),nt,nt,nt,21,i
CC(=O)c1ccc(OCc2ccc(Oc3c(Cl)cccc3[N+](=O)[O-])cc2)cc1,i,i,i,13,i
COc1cccc(-c2cc(C(F)(F)F)nc(N3CCCCC3)n2)c1,i,i,i,i,nt
CCOc1ccc(Cn2c3ccc(OC)cc3c3nc4ccccc4nc32)cc1OC,i,i,i,i,nt
SMILES,Yeast life ext,sdo1 growth,Yeast growth inh,RAM inhibit,RAM efflux-def
Cc1ccc2nc(NC(=O)[C@H](C)N3C(=O)C4CC=CCC4C3=O)sc2c1 (stereo partly drawn),nt,nt,nt,i,nt
CCn1c(/C=C2/C(=O)N(C)c3ccccc32)nc2ccccc2c1=O,i,i,i,i,nt
COc1ccccc1N1CCN(C(=O)Cc2c(C(=O)O)[nH]c3ccc(Cl)cc23)CC1,nt,nt,nt,i,nt
CCc1ccc(C(=O)Cn2ncc(Cl)c(Cl)c2=O)cc1,i,i,i,i,nt
CCOC(=O)N1CCN(C(=O)/C(=C/c2cccc3ccccc23)NC(=O)c2ccc(OC)cc2)CC1,i,i,i,i,nt
Cc1ccc(S(=O)(=O)N2CCN=C2c2ccccc2)cc1C,nt,i,i,i,nt
COC(=O)c1nc2cc(C)ccn2c1F,i,i,i,i,nt
C=CCNC(=S)N/N=C/c1ccc(N(CC)Cc2ccccc2)cc1,i,i,i,15,i
CCCCOn1c(C)c(C(=O)OCC)c2c3no[n+]([O-])c3ccc21,i,i,i,12,i
CCOC(=O)CSc1nc(-c2ccccc2)nc2ccccc12,i,i,i,i,nt
CN(C)S(=O)(=O)c1ccc(C(=O)Nc2ccc(CCC(=O)N3CCCC3)cc2)cc1,i,i,i,i,nt
c1nc(NCCN2CCOCC2)c2c3c(sc2n1)CCCCC3,i,i,i,i,nt
CCOC(=O)C1(CCOc2ccccc2)CCN(C(=O)c2ccc(-n3cccn3)cc2)CC1,nt,nt,nt,19,i
CCOc1nc(-c2ccccc2)ccc1-c1noc(COc2ccccc2)n1,i,i,i,17,i
Cc1ccccc1OCCC(=O)Nc1cccc(S(=O)(=O)Nc2ccccc2Cl)c1,i,i,i,17,i
C=CCn1c(SCC(=O)/C(C#N)=C(\C)N)nc2sc(CC)cc2c1=O,i,i,i,13,i
COc1ccc(O[C@H]2C=C[C@@H](c3ccccc3)O[C@@H]2COC(=O)CC/C(C)=N/O[C@@H](C)c2cc(-c3c(C)cc(C)cc3C)no2)cc1,i,i,i,21,i
COc1cc(CNC(=O)c2cccc(COc3ccc(Cl)cc3)c2)cc(OC)c1,i,i,i,12,i
O=C(c1ccc(-n2c(SCc3cccc(F)c3)nc3ccccc3c2=O)cc1)N1CCOCC1,i,i,i,i,nt
COc1ccc(OC)c(-c2cc(C(=O)N3CCc4ccccc4C3)no2)c1,44,i,i,12,i
COc1ccc(N(CC(=O)NCCSCc2ccco2)S(=O)(=O)c2ccc(C)cc2)cc1,nt,nt,nt,15,i
Cc1ccc(S(=O)(=O)n2nc(-c3ccc(Cl)cc3)nc2NCc2ccco2)cc1,i,i,i,15,i
COc1ccc(S(=O)(=O)Nc2ccc(CC#N)cc2)cc1,i,i,i,i,nt
COc1ccc(-c2ccc(-c3noc(-c4cccc(OC)c4)n3)c(OC)n2)cc1,i,i,i,15,i
Cc1ccc(CNC(=O)CS(=O)(=O)c2ccccc2)cc1,nt,nt,nt,i,nt
SMILES,Yeast life ext,sdo1 growth,Yeast growth inh,RAM inhibit,RAM efflux-def
CCOC(=O)c1c(-c2cccc([N+](=O)[O-])c2)csc1NC(=O)CCCOc1ccccc1OC,nt,i,i,15,i
N#Cc1cnn(-c2nc(SCc3ccccc3)nc3sc4c(c23)CCCC4)c1N,i,i,i,i,nt
CCOC(=O)C(NC(=O)CC)(Nc1sc2c(c1C(=O)OC)CCN(C)C2)C(F)(F)F (stereo not drawn),i,i,i,i,nt
COC(=O)C1C(=O)OC(C)(C)C1C(C)C(=O)c1ccc(C)cc1C (stereo not drawn),nt,nt,nt,i,nt
Cc1ccc(NC(=O)c2cc(S(=O)(=O)NCCC3=CCCCC3)ccc2F)cc1,i,i,i,16,i
C=CCn1c(=O)c(C(=O)Nc2ccccc2C(=O)OCC)c(O)c2ccccc21,i,i,i,14,i
CC(C)c1ccccc1NC(=S)NCCCn1ccnc1,nt,nt,nt,i,nt
CCOC(=O)c1cc(C(C)C)sc1NC(=O)COC(=O)CCS(=O)(=O)c1ccccc1,i,i,i,13,i
COc1ccccc1NS(=O)(=O)c1ccc2oc(SCc3ccc(F)cc3)nc2c1,i,i,i,14,i
